Laboratory results: ChEMBL document CHEMBL1124891, “Azulene derivatives: new non-prostanoid thromboxane A2 receptor antagonists” (J Med Chem, 1990)

How the values were obtained:
Assay type in all cases: functional
Oryctolagus cuniculus [1] = species on record: Oryctolagus cuniculus; test: Tested for the concentration that causes 50% relaxation when contraction in rabbit aorta was induced by 3 x 10 E -8 M of U-46619.
Outline: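 Rabbit thoracic aorta strips held at 37 °C in oxygenated (95% O2/5% CO2) bicarbonate salt solution with dextrose, resting tension 1.5 g, equilibrated 1 h. Isometric tension recorded via force transducer. Once contraction to 3×10^-8 M U-46619 plateaued, compound added cumulatively. Concentration giving 50% relaxation of maximal U-46619-induced tension change obtained by regression of concentration–relaxation curve.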

[2] = Selectivity index is the […] between the IC50 values in the aggregation and contraction assays
Outline: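 Index for τ-receptor computed as […] between IC50 in rabbit PRP aggregation (2.5×10^-6 M U-46619) and IC50 for relaxing rabbit aorta contracted by 3×10^-8 M U-46619.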

Oryctolagus cuniculus [3] = species on record: Oryctolagus cuniculus; test: Tested for the concentration that cause 50% inhibition of the maximum aggregation with rabbit platelet-rich plasma induced by 2.5 x 10 E -6 M of U-46619
Outline: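 Rabbit blood drawn from carotid artery into 3.18% trisodium citrate (1/10 volume). PRP from 300 g spin for 15 min; PPP from 1000g spin for 20 min, used as 100% transmission reference. PRP warmed 2 min at 37 °C, compound or vehicle added, 2 min later 2.5×10^-6 M U-46619. Turbidimetric (Born) aggregometry; IC50 as 50% inhibition of maximum aggregation.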

Structure (SMILES)	IC50 (Oryctolagus cuniculus [1]) [µM]	Selectivity index [2]	IC50 (Oryctolagus cuniculus [3]) [µM]
CC(C)c1ccc2c(CCNS(=O)(=O)c3ccccc3)cc(C(=O)O)c-2cc1	14	> 7	> 100
CC(C)c1ccc2c(CCCCNS(=O)(=O)c3ccccc3)cc(S(=O)(=O)O)c-2cc1	1.1	> 91	> 100
CC(C)c1ccc2c(CCCCNS(=O)(=O)c3ccc(Cl)cc3)cc(C(=O)O)c-2cc1	0.15	> 667	> 100
CC(C)c1ccc2c(CCCCNS(=O)(=O)c3ccccc3)cc(C(=O)O)c-2cc1	1.6	> 63	> 100
COc1ccc(S(=O)(=O)NCCCCc2cc(C(=O)O)c3ccc(C(C)C)ccc2-3)cc1	0.43	> 233	> 100
CC(C)c1ccc2c(/C=C/C(=O)O)cc(CCCCNS(=O)(=O)c3ccccc3)c-2cc1	16	> 6	> 100
CC(C)c1ccc2c(CCCNS(=O)(=O)c3ccccc3)cc(C(=O)O)c-2cc1	14	> 7	> 100
CC(C)c1ccc2c(CCCCNS(=O)(=O)c3ccc(Cl)cc3)cc(S(=O)(=O)O)c-2cc1	0.023	378	8.7
CC(C)c1ccc2c(CCCCNS(=O)(=O)c3ccccc3)cc(CC(=O)O)c-2cc1	3	> 33	> 100
COc1ccc(S(=O)(=O)NCCCCc2cc(S(=O)(=O)O)c3ccc(C(C)C)ccc2-3)cc1	0.097	660	64
CC(C)c1ccc2c(CCCCCNS(=O)(=O)c3ccccc3)cc(C(=O)O)c-2cc1	3.4	> 29	> 100
O=C(O)COc1ccc(CCNS(=O)(=O)c2ccccc2)cc1 [SULOTROBAN]	1.3	5	7.1
